Laboratory results published in ChEMBL document CHEMBL4665889, “Design, Synthesis, and Pharmacological Characterization of a Neutral, Non-Prodrug Thrombin Inhibitor with Good Oral Pharmacokinetics” (J Med Chem, 2020).

Legend:
Plasma = assay: Anticoagulation activity in human plasma assessed as drug level causing doubling of prothrombin time incubated for 3 mins; format: functional; details: 0.05 h
Outline: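 Citrated human plasma (0.11 M citrate 1:9, spun ~4000g 15 min) incubated with compound at 37 °C for 3 min. Clotting started with thromboplastin and time to coagulation recorded. Value is the concentration doubling clotting time (PT or aPTT).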

[1] = Clearance in Wistar rat hepatocytes at 1 uM incubated up to 90 mins by LC-MS/MS analysis; format: ADME, cell-based, Hepatocyte; details: Wistar
Outline: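 Fresh male Wistar rat hepatocytes, 1 × 10⁶ viable cells/mL, in Williams' medium E at 37 °C, pH 7.4, with 1 μM substrate and <1% acetonitrile. Samples at 2–90 min quenched in acetonitrile and analysed by LC-MS/MS.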

[2] = Permeability from apical to basolateral side in human Caco2 cells incubated for 2 hrs by LC-MS/MS analysis; format: ADME, cell-based; details: Caco-2
Outline: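 Caco-2 cells grown 15 d on 0.4 μm inserts, TEER ≥600 Ω. Compound (DMSO stock diluted 100-fold) in HBSS pH 7.4 with 10 mM HEPES and 20 mM glucose, added apically or basolaterally. Incubated 2 h at 37 °C and analysed by LC-MS/MS. Papp = (Vr/P0)·(1/S)·(P2/t); mean and SD.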

[3] = AUC/dose in Wistar Hannover rat at 0.3 to 0.5 mg/kg, iv by LC-MS/MS analysis; format: ADME, organism-based; details: in vivo, dose 0.3-0.5 mg/kg, time <=24 hrs
Outline: (§1)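 Male Wistar Hannover rats, catheterized under isoflurane; one day later iv injection into lateral tail vein at 0.3 to 0.5 mg/kg in plasma containing 2% DMSO. Blood sampled via catheter from 0.033 to 24 h. Plasma precipitated with acetonitrile, analysed by LC-MS/MS (10 mM ammonium acetate pH 3.0/acetonitrile gradient). PK parameters calculated from plasma concentrations.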

[4] = Ratio of drug level in blood to plasma in Wistar Hannover rat at 0.3 to 0.5 mg/kg, iv by LC-MS/MS analysis; format: ADME, organism-based; details: blood and plasma, dose 0.3-0.5 mg/kg, time <=24 hrs
[5] = Blood clearance in Wistar Hannover rat at 0.3 to 0.5 mg/kg, iv by LC-MS/MS analysis; format: ADME, organism-based; details: whole blood, dose 0.3-0.5 mg/kg, time <=24 hrs; outline: as §1
[6] = Oral bioavailability in Wistar Hannover rat at 1 mg/kg by LC-MS/MS analysis; format: ADME, organism-based; details: in vivo, time <=24 hrs
Outline: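 Catheterized male Wistar Hannover rats dosed by gavage at 1 mg/kg in 10% ethanol/40% PEG/50% water. Blood taken via catheter at 0.083 to 24 h. Plasma precipitated with acetonitrile and analysed by LC-MS/MS. Bioavailability derived against iv dosing at 0.3 to 0.5 mg/kg.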

[7] = biological target: T1, Nuclear receptor subfamily 1 group I member 2 (Homo sapiens, UniProt O75469); assay: Activation of human PXR expressed in human HepG2 cells; format: ADME, cell-based
T1 sequence (O75469 whole entry): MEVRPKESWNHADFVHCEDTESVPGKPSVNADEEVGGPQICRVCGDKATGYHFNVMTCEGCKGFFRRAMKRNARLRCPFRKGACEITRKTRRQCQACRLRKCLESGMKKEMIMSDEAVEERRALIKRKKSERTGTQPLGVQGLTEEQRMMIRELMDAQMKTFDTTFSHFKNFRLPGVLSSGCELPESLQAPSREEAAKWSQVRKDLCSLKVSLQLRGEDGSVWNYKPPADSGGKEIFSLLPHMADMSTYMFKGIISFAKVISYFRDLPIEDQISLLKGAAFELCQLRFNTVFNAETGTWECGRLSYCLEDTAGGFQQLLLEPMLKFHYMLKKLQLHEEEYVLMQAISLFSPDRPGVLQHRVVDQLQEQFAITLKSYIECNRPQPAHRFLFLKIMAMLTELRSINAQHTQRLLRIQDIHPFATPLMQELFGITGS
Outline: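 HepG2 cells transiently co-transfected with human PXR and a luciferase reporter under the human CYP3A4 promoter, 48 h before readout. 24 h after seeding, 1:3 serial dilutions (2 nM to 50 μM, 0.5% DMSO) added. Luminescence normalized to rifampicin (100%) and DMSO (0%). MEC is the lowest concentration raising signal above 4-fold SD of DMSO background.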

[8] = Volume of distribution at steady state in Wistar Hannover rat at 0.3 to 0.5 mg/kg, iv by LC-MS/MS analysis; format: ADME, organism-based; details: in vivo, dose 0.3-0.5 mg/kg, time <=24 hrs, read-out: Vdss; outline: as §1
[9] = biological target: T1, Nuclear receptor subfamily 1 group I member 2; assay: Activation of human PXR human hepatocytes assessed as induction of CYP3A4 mRNA expression incubated for 48 hrs by qPCR analysis; format: ADME, tissue-based, Hepatocyte
Outline: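 Human hepatocytes in collagen sandwich, cultured 1 d, then treated with eight 1:3 serial concentrations for 2 consecutive days with daily media change. mRNA isolated on magnetic beads, reverse transcribed, and quantified by TaqMan qRT-PCR against actin/tubulin. Fold induction over vehicle by ΔΔCt; NOEL reported.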

Cytochrome P450 = assay: Inhibition of CYP450 (unknown origin) at 20 uM; format: ADME, protein assay; details: human
[10] = Half life in Wistar Hannover rat at 0.3 to 0.5 mg/kg, iv by LC-MS/MS analysis; format: ADME, organism-based; details: in vivo, dose 0.3-0.5 mg/kg, time <=24 hrs; outline: as §1
[11] = MRT in Wistar Hannover rat at 0.3 to 0.5 mg/kg, iv by LC-MS/MS analysis; format: ADME, organism-based; details: in vivo, dose 0.3-0.5 mg/kg, time <=24 hrs; outline: as §1

CLhep predicted at 1 µM [1]: 38.3 mL/min/kg
Papp A→B at 2 h [2]: 12.6 ×10⁻⁶ cm/s
AUC/dose [3]: 0.48 kg·h/L
blood plasma ratio [4]: 1.24
clearance [5]: 28.3 mL/min/kg
bioavailability [6]: 46%
MEC [7]: 0.69 µM
Vd [8]: 2.4 L/kg
inhibition (INH) (Cytochrome P450): Not Active
half-life [10]: 1.3 h
MRT [11]: 1.1 h
SMILES: COc1cc(C(=O)N2CC[C@@H](O)[C@H](C)C2)cc2nc(NCc3cccc(Cl)c3)oc12
2PT (Plasma): 6 µM
NOAEL [9]: 370 ng/mL
